Values after ≈ are worked out from the molar mass of the structure shown. Values joined by “and” are separate entries in the source; they are usually repeats but may differ in a detail not shown here. Equal entries are not always repeated. Where two headings read alike, the source gives them in different places.

Series [1] concerns Mab type strain ATCC19977. Nature of the series: microbe, parasite or virus in culture. The conditions noted are these: Mycobacteroides abscessus, ATCC19977, read-out: IC50 in CAMHB.
The nature of series [2]: in vitro. The conditions noted are these: human, plasma.
For series [3] the following is noted: as published previously ref 28; cited from earlier work.
Series [4] deals with intracellular M. abscessus ATCC 19977 pTEC27 in THP-1 macrophages. Nature of the series: Growth inhibition of intracellular Mab in THP-1 derived macrophages. It counts as cell-based, Mycobacterium abscessus. The conditions noted are these: Mycobacteroides abscessus, ATCC19977, THP-1, read-out: MacIC50.
In series [5] the test system is HepG2 cells. Nature of the series: Cytotoxicity assays. It counts as cell-based, human. The conditions noted are these: indirect measure of selectivity.
Series [6] can be described thus: Pharmacokinetic studies in mice. It counts as in vivo, CD-1 mice.
The test system of series [7] is THP-1 derived macrophages. As to the kind of experiment: Uptake into THP-1 macrophages. It counts as in vitro ADME. The conditions noted are these: intracellular to extracellular concentration ratio.
Series [8] is described as follows: Caseum binding. It counts as in vitro ADME.
Series [9] concerns Mab ATCC19977 (wild type). It counts as cell-based, Mycobacterium abscessus subsp. abscessus. Conditions: concentration that inhibits 90% growth.
The test system of series [10] is 76 M. abscessus clinical isolates covering the 3 Mab subspecies. As to the kind of experiment: microbe, parasite or virus in culture. Conditions: Mycobacteroides abscessus. It counts as cell-based, Mycobacterium abscessus.
The subject of series [11] is Mab ATCC19977. As to the kind of experiment: Spontaneous mutant selection. It counts as cell-based, Mycobacterium abscessus. The conditions noted are these: solid medium containing 4× MIC.
Series [12] concerns CYP3A4 mRNA. As to the kind of experiment: CYP3A4 induction at the mRNA level in human hepatocytes. It counts as in vitro ADME.
Series [13] concerns intracellular Mab ATCC19977 in THP-1 macrophages. It counts as cell-based, Mycobacterium abscessus. Conditions: 48 h treatment, compared to the start of treatment. In outline: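 Intracellular bactericidal assay in THP-1-derived macrophages infected with M. abscessus subsp. abscessus ATCC19977. Test compound was added 2 h after infection at 1 and 10 µM and left on for 48 h. Each condition was run in technical triplicate.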

The test system of series [14] is M. abscessus subsp. abscessus ATCC 19977. Nature of the series: Efficacy in the GM-CSF KO mouse model of acute Mab infection. Conditions: 7 daily oral doses, 25 mg/kg. It counts as in vivo, GM-CSF KO (B6.129S-Csf2tm1Mlg/J) mice.
Series [15] concerns Mab type strain ATCC19977.
The test system of series [16] is Mab ATCC19977 replicating cultures. Nature of the series: microbe, parasite or virus in culture. It counts as cell-based, Mycobacterium abscessus subsp. abscessus.
The conditions of series [17]: Table 2.

As for `O=C1CCc2c(OC[C@]3(O)CCN(c4c(F)cc(Cl)cc4F)C[C@H]3O)ccc(F)c2N1` [OPC-167832, Quabodepistat], the IC50 in [1] turned out to be 120 nM. Also, in series [2], the fraction unbound (commonly free concentration divided by total concentration) was 0.0122. The plasma fu in series [3] is reported as ~ 1%.
For `CO[C@H]1/C=C/O[C@@]2(C)Oc3c(C)c(O)c4c(c3C2=O)C2=NC3(CCN(CC(C)C)CC3)NC2=C(NC(=O)/C(C)=C\C=C\[C@H](C)[C@H](O)[C@@H](C)[C@@H](O)[C@@H](C)[C@H](OC(C)=O)[C@@H]1C)C4=O` [RBT, Rifabutin], the IC50 was 700 nM in [4] and 1200 nM in series [1]. Also, in [5], the “HepG2 CC50/MIC” value is 154. Also, in [6] (AUC corrected for fraction unbound), the “fAUC/MIC at 10 mg/kg” value is listed as 0.2. In series [6] (CD-1 mice, oral), the Bioavailability was found to be 69.2%. The half-life – broadly, the time in which the quantity being followed falls by half – in [6] (female, CD-1, mouse, plasma) is 4.3 h. Besides, the clearance (commonly the rate of elimination divided by the concentration) in [6] (female, CD-1, mouse, plasma, iv, 5 mg/kg) was 10.3 mL/min/kg. In addition, the Vd (usually the apparent volume that relates the amount in the body to the concentration in plasma or blood) in series [6] (female, CD-1, mouse, plasma, iv, 5 mg/kg, Vd, CD-1 mice, i.v. 5 mg/kg) was found to be 3.9 L/kg. Moreover, the “plasma concentrations relative to potency values” in series [6] (oral 25 mg/kg, CD-1 mice) is listed as “did not achieve therapeutic concentrations”. Also, the “THP-1 IC/EC” value in [7] amounted to 26. The fraction unbound in [8] turned out to be 0.0094; in series [2] (fu human, human plasma), 0.036; in series [2] (plasma fu (human), Table 2) it was 0.0384. Moreover, in [9], the “WT Mab MIC” value was determined as 2.0 µM. For the same compound, the MIC50 in [10] (read-out: MIC50 against clinical isolates) stood at 4.7 µM (≈ 3.98 µg/mL). Moreover, in series [10] (read-out: MIC90 against clinical isolates), the MIC90 was determined as 9.1 µM (≈ 7.71 µg/mL). The frequency of resistance in series [11] is on record as 2.6 × 10^−8. Also, in [12] (1 µM), the “CYP3A4 induction @ 1 µM” value is 33 fold and 33.4 fold. In addition, in series [12] (10 µM), the “CYP3A4 induction @ 10 µM” value was 43 fold and 42.7 fold. Further, in [13], the “activity against intracellular Mab in macrophages at 1 and 10 µM” value is “did not inhibit intracellular growth of Mab”. In series [14], the “effect on lung bacterial burden” value was “neither reduced lung burden nor prevented bacterial growth”. Also, the IC50 serum shift in series [15] was 8.1 fold. Further, the MBC in [16] (Mycobacteroides abscessus, ATCC19977, read-out: MBC90) was found to be 3.5 µM (≈ 2.96 µg/mL). Moreover, the “kill plateau at 8× MIC” value in series [16] (replicating cultures, 3 d) is given as “approximately 2 log”.
As to `CO[C@H]1/C=C/O[C@@]2(C)Oc3c(C)c(O)c4c(c3C2=O)C2=NC3(CCN(CC(C)C)CC3)NC2=C(NC(=O)/C(C)=C/C=C/[C@H](C)[C@H](O)[C@@H](C)[C@@H](O)[C@@H](C)[C@H](OC(=O)Nc2c(C)nc3ccccn23)[C@@H]1C)C4=O` [UMN-131], the “plasma fu (human)” value in series [17] amounted to 6.55%. For the same compound, the IC50 serum shift in series [15] turned out to be 3.3 fold. The IC50 in series [15] (read-out: IC50 in 1:1 CAMHB:hSerum, 1:1 CAMHB:human serum) was determined as 200 nM; in series [15] (read-out: IC50 in CAMHB, CAMHB devoid of plasma proteins), 60 nM.

These data come from publication PMC12067261 (Proceedings of the National Academy of Sciences of the …, 2025).
